Source: PubChem BioAssay
KCNK3 block: human KCNK3 channel inhibition, primary screen. CHO-KCNK3 thallium flux, FluxOR fluorescence; hits give low values. B-score at 10 µM. 0.84% of 340,000 active;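 active = B-score under library mean minus 4 SD, starting fluorescence ratio at most library mean plus 5 SD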;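 also: more negative B-score means stronger inhibition of thallium flux through KCNK3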
Target sequence (O14649 whole entry, looked up): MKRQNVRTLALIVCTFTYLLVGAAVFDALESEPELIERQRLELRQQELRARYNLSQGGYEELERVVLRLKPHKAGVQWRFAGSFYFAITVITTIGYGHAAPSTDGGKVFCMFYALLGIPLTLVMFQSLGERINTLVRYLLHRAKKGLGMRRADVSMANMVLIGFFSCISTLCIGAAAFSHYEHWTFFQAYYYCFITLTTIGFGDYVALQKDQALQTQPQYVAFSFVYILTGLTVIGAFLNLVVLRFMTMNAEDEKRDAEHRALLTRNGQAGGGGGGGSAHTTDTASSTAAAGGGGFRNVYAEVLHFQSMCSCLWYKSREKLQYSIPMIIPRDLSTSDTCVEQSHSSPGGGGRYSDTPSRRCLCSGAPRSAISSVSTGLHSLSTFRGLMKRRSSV
hERG rescue: shields human hERG channel from block by proarrhythmic agents | activation (rescue from dofetilide block), less the hit threshold, % at 10 µM | 0.51% of 310,000 active | CHO-hERG, FluxOR thallium flux, dofetilide IC70 present;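 active = activation above the mean of controls blocked by dofetilide plus 5 SD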;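 also: thallium influx through hERG after potassium depolarization seen as dye fluorescence rise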
Kir21 block: blocks the mouse Kir2.1 inward-rectifier potassium channel. 0.85% of 310,000 active. P35561. B-score at 10 µM. AID 1672. HEK293-Kir2.1, FluxOR thallium flux fluorescence; hits give low values;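 active = fluorescence ratio B-score at or below minus 3 SD of library scores, with starting-brightness B-score within 2 SD, cut at about -4.2 in these data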;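 also: channel flux triggered by added potassium and thallium sulfate stimulus; B-score of peak minus minimum fluorescence over baseline after thallium stimulus; more negative B-score means stronger Kir2.1 block with less thallium influx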
KCNK9 inh: inhibitors of human KCNK9 two-pore domain potassium channel; HEK293 KCNK9, FluxOR thallium flux fluorescence; hits give low values; B-score at 10 µM; 1.2% of 310,000 active; AID 488922;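 active = ratio B-score over 3 SD below the library mean, with starting fluorescence within 5 SD of its mean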;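 also: negative B-score means less thallium flux so channel inhibition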
KCNQ1 block: blocks the human KCNQ1 potassium channel. P51787. CHO-K1 KCNQ1, FluxOR thallium flux fluorescence; hits give high values. B-score at 10 µM. 1.3% of 310,000 active. AID 2642;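 active = compounds whose thallium flux B-score, printed positive for inhibition, exceeds three library SD while starting fluorescence stays within three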;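 also: channel opened by potassium depolarization with thallium stimulus after 20 min compound exposure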
KCNQ1 act: potentiators or activators of human KCNQ1 potassium channel; P51787; CHO-K1 KCNQ1, thallium flux FluxOR fluorescence; hits give high values; B-score at 10 µM; 0.35% of 310,000 active; AID 2648;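 active = fluorescence ratio B-score, a plate-corrected score, at least three library SD, with initial intensity B-score within 5 SD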
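System: Stable KCNQ1 CHO-K1 line | Incubation: 90 min dye loading and 20 min compound exposure, both at room temperature | Measure: Ratio B score | Medium: Assay buffer for compound exposure, DMSO matched across wells | Compound dosing: Single-concentration screen | Probe or stimulus: K+/Tl+ depolarizing stimulus | Measured by: Kinetic FluxOR fluorescence, 10 s baseline plus 110 s post-stimulus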
* = called active by the depositor; i = inactive; x = no result given. Only some compounds are listed: those with a hit (about 3.7% of all), similar ones and a draw of the others.

SMILES | KCNK3 block | hERG rescue | Kir21 block | KCNK9 inh | KCNQ1 block | KCNQ1 act
c1ccc(CNc2c3c(nc4ccccc24)CCC3)cc1 | i | -26.8 | -6.57* | i | i | i
CCCCCCC(=O)c1c(O)n(-c2ccccc2OC)c(=O)[nH]c1=O | i | -7.2 | -0.7 | i | i | i
Cc1ccc(-c2cc(-c3ccc(C)cc3)[n+](-c3ccc(C(=O)O)cc3)c(-c3ccc(C)cc3)c2)cc1 | i | -2.1 | 2.07 | i | i | i
C[n+]1c(-c2ccccc2)cc(-c2ccc(Cl)cc2)cc1-c1ccccc1 | i | -23.2 | -3.24 | i | i | i
CCCCSC1=NN1c1nc(N)nc(C)c1CC | i | -4.6 | -0.44 | i | i | i
Cc1ccccc1CCNCc1ccc(Br)cc1 | i | -11.8 | -9.55* | i | i | i
CCOC(=O)c1c(NS(=O)(=O)c2ccccc2)n(CCCOC)c2nc3ccccc3nc12 | i | 8.4* | -0.69 | i | i | i
C[n+]1c(-c2ccccc2)cc(CCCCc2cc(-c3ccccc3)[n+](C)c(-c3ccccc3)c2)cc1-c1ccccc1 | i | -20.6 | -0.16 | i | 7* | i
[O-]c1ccccc1-[n+]1c(-c2ccccc2)cc(-c2ccccc2)cc1-c1ccccc1 | i | -41.0 | -9.69* | -7.36* | 6* | i
O=P(Oc1ccccc1)(Oc1ccccc1)c1ccccc1 | i | -8.2 | -5.89* | i | i | i
COc1cc(OC)c(OC)cc1CNCCc1cccc(F)c1 | i | -4.1 | -0.94 | i | i | i
O=c1[nH]c(=O)n(-c2ccccc2F)c(O)c1/C=C1\C=Nc2ccccc21 | i | -13.4 | 0.63 | i | i | i
CCC1CN2CCc3cc(OC)c(OC)cc3C2CC1CC1NCCc2c1[nH]c1ccc(O)cc21 (centres undefined) | i | x | x | x | x | x
C[C@]1(O)CC[C@H]2[C@@H]3CCC4=CC(=O)CC[C@]4(C)[C@@]3(F)[C@@H](O)C[C@@]21C | -9.75* | x | x | x | x | x
NC(N)=N/N=C/c1ccc(N(c2ccccc2)c2ccccc2)cc1 | i | -33.0 | -6.2* | i | 7* | i
O=C1Nc2ccccc2/C1=C/c1cnc[nH]1 | i | -16.1 | -1.98 | i | i | i
CCOP(=O)(OCC)c1cc(CC)ccc1O | i | -5.4 | 0.09 | i | i | i
CC1CCC(NCCc2ccc3c(c2)OCO3)CC1 (centres undefined) | i | -5.2 | 0.39 | i | i | i
CC(Cc1ccccc1Sc1ccccc1O)N(C)C (centres undefined) | i | -3.5 | -2.53 | i | i | i
COC(=O)C1C2c3ccccc3OC1(C)N=c1s/c(=C/c3cn(C)nc3C)c(=O)n12 (centres undefined) | i | -0.2 | -0.02 | i | i | i
Cc1cc(C=O)c(C)n1C(C)C | i | -3.9 | -0.06 | i | i | i
COc1ccc(CNCCc2c(C)[nH]c3ccc(OC(F)(F)F)cc23)c(OC)c1 | i | -20.5 | -6.88* | i | i | i
CC(C)(O)C1C2OC(=O)C1C1(O)CC3OC34C(=O)OC2C14C (centres undefined) | i | x | x | x | x | x
CCOc1ccccc1CN1C2CCC1CC(c1ccc(C)cc1)C2 (centres undefined) | i | -12.0 | -0.46 | i | 12* | i
Cc1ccsc1/C=C1\C(=O)NC(=S)N(C)C1=O | i | -3.2 | 0.02 | i | 8* | i
SMILES | KCNK3 block | hERG rescue | Kir21 block | KCNK9 inh | KCNQ1 block | KCNQ1 act
CCCCCCC(C)(C)c1ccc([C@@H]2C[C@H](O)CC[C@H]2CCCO)c(O)c1 | -10.8* | x | x | x | x | x
c1cc2c(cc1CCNC1C3CC4CC(C3)CC1C4)OCO2 (centres undefined) | i | -5.3 | -4.45* | i | 6* | i
CCCC/C(=N\O)c1c[nH]c2ccccc12 | i | 1.0 | -0.62 | -7.51* | i | i
c1ccc(-c2cc(-c3ccccc3)[n+](-c3ccccc3)c(-c3ccccc3)c2)cc1 | -10.2* | -35.3 | -6.36* | i | 13* | i
O=[N+]([O-])c1ccc(N2CCCCCC2)c2ncccc12 | i | -4.4 | -0.15 | -7.66* | i | i
COC(=O)C1=C(c2ccccc2OCc2ccccc2)C[C@@H]2CC[C@H]1N2C(=O)NCCOc1ccccc1Cl | i | x | x | x | x | x
COc1ccc(-c2cc(-c3ccccc3)[n+](C)c(-c3ccccc3)c2)cc1 | i | -28.4 | -2.49 | i | 12* | i
Cc1ccccc1-[n+]1c(-c2ccccc2)cc(-c2ccccc2)cc1-c1ccccc1 | i | -40.8 | -15.8* | i | 10* | i
Cc1[nH]n(-c2ccccc2)c(=O)c1C(c1ccc([N+](=O)[O-])cc1)c1c(C)[nH]n(-c2ccccc2)c1=O | i | -8.4 | 0.2 | i | 7* | i
O=C(c1ccc(-c2ccccc2)cc1)C1CCCN(Cc2ccn[nH]2)C1 (centres undefined) | i | -8.9 | -1.82 | i | i | 8*
COP(=O)(OC)Oc1ccc(C(O)C(Cl)(Cl)Cl)cc1 (centres undefined) | i | -4.1 | -0.35 | i | i | i
Oc1ccccc1-[n+]1c(-c2ccccc2)cc(-c2ccccc2)cc1-c1ccccc1 | i | -43.3 | -12.2* | i | 14* | i
COC(=O)C1=C(c2ccc(Cl)c(C(F)(F)F)c2)C[C@@H]2CC[C@H]1N2C(=O)NCc1ccco1 | i | x | x | x | x | x
Cc1cc(N2CCNCC2)nc2ccccc12 | i | -1.2 | 1.26 | i | i | i
COc1cccc(NP(=O)(Oc2ccccc2)Oc2ccccc2)c1 | i | -16.8 | -0.66 | i | i | i
N#CSCC(=O)N1c2ccccc2CCc2ccccc21 | i | -15.4 | -6.8* | -6.88* | i | i
O=[N+]([O-])/C=C1\NCCN1Cc1ccc(Cl)nc1 | i | -5.8 | 0.32 | i | i | i
COc1ccccc1OCC(=O)Nc1ccc(Cl)cc1C(=O)c1ccccc1 | i | -3.9 | -0.3 | i | i | i
N#CC(C#N)=Cc1ccc(-c2ccccc2)o1 | x | -22.3 | -1.29 | i | 7* | i
O/N=C/c1c[nH]c2ccccc12 | i | -8.6 | 0.01 | i | i | i
CCCC[N+]12CCC(CC1)C(C(=O)c1cccs1)C2 (centres undefined) | i | -5.8 | -4.89* | i | i | i
COc1ccc(CCNCc2ccc(Br)cc2)cc1OC | i | -2.3 | -1.57 | i | i | i
CC1=CC(C)CC(C)OC(=O)CC(c2ccc(O)cc2)NC(=O)C(Cc2c(Br)[nH]c3ccccc23)N(C)C(=O)C(C)NC(=O)C(C)C1 (centres undefined) | i | x | x | x | x | x
O=C(c1cc(F)ccc1F)C1CCCN(Cc2cc(Cl)ccc2O)C1 (centres undefined) | i | -8.1 | -1.51 | i | 6* | i
CC(=O)c1cn(CCCOc2ccccc2)c2ccccc12 | i | -15.9 | -4.63* | i | i | i
C=C1C(=O)O[C@@H]2C[C@@H](C)[C@@H]3C=CC(=O)[C@@]3(C)[C@@H](OC(=O)CC(=O)O[C@H]3[C@@H]4C(=C)C(=O)O[C@@H]4C[C@@H](C)[C@@H]4C=CC(=O)[C@]43C)[C@H]12 | i | -16.6 | -4.65* | i | i | i
